Consider two molecules from article PMC2728397 (The Journal of Cell Biology, 2009).

One assay concerns thymocytes (Bim level). Briefly: Bim expression in thymocytes. The class given is cell-based, mouse. The settings on record: mutant and WT thymocytes; Western blot. A general note: A western blot detects proteins with antibodies after separation by electrophoresis.
In another assay the test system is Mcl-1. The assay is described as follows: Coimmunoprecipitation from thymocyte lysates, Mcl-1. The class given is binding, mouse. The note with it: 1% Triton X-100 buffer, pH 7.4, anti-Bim 3C5. In outline:
(§1)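 Thymocytes came from WT and Bim BH3-replacement knockin mice. Cells were lysed in 20 mM Tris pH 7.4, 135 mM NaCl, 1.5 mM MgCl2, 1 mM EGTA, 10% glycerol, 1% Triton X-100 and protease inhibitors. Bim was immunoprecipitated with rat mAb 3C5 (N-terminal epitope, all isoforms and mutants). Partners were shown by SDS-PAGE/Western blot with ECL: hamster mAb 3F11 (Bcl-2), rabbit polyclonals (Bcl-xL, Mcl-1).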

A further assay relates to Bcl-2. Briefly: Coimmunoprecipitation from thymocyte lysates, Bcl-2. The class given is binding, mouse. The note with it: 1% Triton X-100 buffer, pH 7.4, anti-Bim 3C5. A digest of the protocol:
as §1

The subject of the next assay is Bcl-xL. The assay is described as follows: Coimmunoprecipitation from thymocyte lysates, Bcl-xL. The class given is binding, mouse. The settings on record: 1% Triton X-100 buffer, pH 7.4, anti-Bim 3C5. A digest of the protocol: as §1

Regarding `C[C@H](CCC(=O)O)C[C@H](C)C[C@H](C)C(=O)/C=C(\O)[C@H](C)C[C@H](C)C/C=C/[C@@H](C)[C@@H](O)[C@@H](C)[C@@H](O)C[C@@H]1CC[C@@](C)([C@H]2CC[C@@](C)([C@@H](C)O)O2)O1` [ionomycin], the Bim expression result with thymocytes (Bim level) was “increased Bim expression comparably in both the mutant and WT thymocytes”.

B1: WT Bim: wild-type Bim protein in thymocyte lysates (protein)
chain: MAKQPSDVSSECDREGGQLQPAERPPQLRPGAPTSLQTEPQGNPDGEGDRCPHGSPQGPLAPPASPGPFATRSPLFIFVRRSSLLSRSSSGYFSFDTDRSPAPMSCDKSTQTPSPPCQAFNHYLSAMASIRQSQEEPEDLRPEIRIAQELRRIGDEFNETYTRRVFANDYREAEDHPQMVILQLLRFIFRLVWRRH
In the case of B1, the “coimmunoprecipitation with Mcl-1” value in the assay on Mcl-1 is reported as “bound all of these prosurvival proteins”. In addition, the “coimmunoprecipitation with Bcl-2” value in the assay with Bcl-2 is given as “bound all of these prosurvival proteins”. The “coimmunoprecipitation with Bcl-xL” value with Bcl-xL was “bound all of these prosurvival proteins”.
